{"source": "paper PMC5164959", "about": "(Biochemical pharmacology, 2016)", "key": {"DGKα": {"biological_target": "DGKα (Rattus norvegicus, UniProt P51556)", "sequence (P51556 whole entry)": "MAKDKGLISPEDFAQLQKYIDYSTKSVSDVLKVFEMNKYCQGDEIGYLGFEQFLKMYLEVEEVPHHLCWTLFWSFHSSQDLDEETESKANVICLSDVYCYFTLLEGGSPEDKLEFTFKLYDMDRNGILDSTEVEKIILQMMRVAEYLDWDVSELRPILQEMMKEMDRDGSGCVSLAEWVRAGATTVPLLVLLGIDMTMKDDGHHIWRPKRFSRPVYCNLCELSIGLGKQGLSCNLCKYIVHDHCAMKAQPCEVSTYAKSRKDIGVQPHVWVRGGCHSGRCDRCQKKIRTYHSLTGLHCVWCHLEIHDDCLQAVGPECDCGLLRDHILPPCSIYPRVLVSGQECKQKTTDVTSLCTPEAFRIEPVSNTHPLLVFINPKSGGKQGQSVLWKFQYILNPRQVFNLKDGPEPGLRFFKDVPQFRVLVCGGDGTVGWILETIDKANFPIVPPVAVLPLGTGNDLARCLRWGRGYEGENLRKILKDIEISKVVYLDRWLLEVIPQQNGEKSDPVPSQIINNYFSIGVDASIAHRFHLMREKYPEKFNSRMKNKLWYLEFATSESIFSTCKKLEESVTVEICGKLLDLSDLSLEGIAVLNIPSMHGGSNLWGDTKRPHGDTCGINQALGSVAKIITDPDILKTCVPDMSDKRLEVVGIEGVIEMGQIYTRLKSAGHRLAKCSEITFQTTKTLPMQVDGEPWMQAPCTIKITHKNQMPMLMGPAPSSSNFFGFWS", "assay": "Kinase assay with HEK 293T cell homogenate over-expressing DGKα", "type": "biochemical", "procedure,_shortened": "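Each reaction held 5 μg homogenate protein, 2 mM extruded PC:PS:DAG liposomes (10 mol% dioleoyl, dioctanoyl or stearoyl-arachidonoyl DAG), buffer B, 1 mM DTT, 1 mM CaCl2 and 1 mM [γ32P]-ATP, run 20 min at 30°C. Test compounds came from DMSO stocks. 32P-PA was counted, normalized to GFP lysate and to DMSO control; IC50 from log[inhibitor] versus normalized response.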"}, "DGKβ [1]": {"biological_target": "DGKβ (Rattus norvegicus, UniProt P49621)", "assay": "Kinase assay with HEK 293T cell homogenate over-expressing DGKβ", "type": "biochemical", "conditions": "20 μM inhibitor, dioleoyl DAG liposomes", "procedure,_shortened": "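Reactions contained 5 μg homogenate, 2 mM liposomes (10 mol% dioleoyl DAG, 40 mol% PS, 50 mol% PC), buffer B, 1 mM DTT, 1 mM CaCl2 and [γ32P]-ATP, 20 min at 30°C. Test compound was added from DMSO. Organic-phase 32P was counted and expressed as percent of DMSO control after subtracting the GFP-lysate background.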"}, "DGKδ": {"biological_target": "DGKδ (Homo sapiens, UniProt Q16760)", "assay": "Kinase assay with HEK 293T cell homogenate over-expressing DGKδ", "type": "biochemical", "conditions": "20 μM inhibitor, dioleoyl DAG liposomes", "procedure,_shortened": "(§1)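 Reactions without CaCl2 contained 5 μg homogenate, 2 mM liposomes (10 mol% dioleoyl DAG, 40 mol% PS, 50 mol% PC), buffer B, 1 mM DTT and [γ32P]-ATP, 20 min at 30°C. Test compound was added from DMSO. Extracted 32P-lipid was counted, GFP-lysate normalized, and expressed as percent of DMSO control.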"}, "DGKι": {"biological_target": "DGKι (Homo sapiens, UniProt O75912)", "sequence (O75912 1-1065 isoform O75912-1)": "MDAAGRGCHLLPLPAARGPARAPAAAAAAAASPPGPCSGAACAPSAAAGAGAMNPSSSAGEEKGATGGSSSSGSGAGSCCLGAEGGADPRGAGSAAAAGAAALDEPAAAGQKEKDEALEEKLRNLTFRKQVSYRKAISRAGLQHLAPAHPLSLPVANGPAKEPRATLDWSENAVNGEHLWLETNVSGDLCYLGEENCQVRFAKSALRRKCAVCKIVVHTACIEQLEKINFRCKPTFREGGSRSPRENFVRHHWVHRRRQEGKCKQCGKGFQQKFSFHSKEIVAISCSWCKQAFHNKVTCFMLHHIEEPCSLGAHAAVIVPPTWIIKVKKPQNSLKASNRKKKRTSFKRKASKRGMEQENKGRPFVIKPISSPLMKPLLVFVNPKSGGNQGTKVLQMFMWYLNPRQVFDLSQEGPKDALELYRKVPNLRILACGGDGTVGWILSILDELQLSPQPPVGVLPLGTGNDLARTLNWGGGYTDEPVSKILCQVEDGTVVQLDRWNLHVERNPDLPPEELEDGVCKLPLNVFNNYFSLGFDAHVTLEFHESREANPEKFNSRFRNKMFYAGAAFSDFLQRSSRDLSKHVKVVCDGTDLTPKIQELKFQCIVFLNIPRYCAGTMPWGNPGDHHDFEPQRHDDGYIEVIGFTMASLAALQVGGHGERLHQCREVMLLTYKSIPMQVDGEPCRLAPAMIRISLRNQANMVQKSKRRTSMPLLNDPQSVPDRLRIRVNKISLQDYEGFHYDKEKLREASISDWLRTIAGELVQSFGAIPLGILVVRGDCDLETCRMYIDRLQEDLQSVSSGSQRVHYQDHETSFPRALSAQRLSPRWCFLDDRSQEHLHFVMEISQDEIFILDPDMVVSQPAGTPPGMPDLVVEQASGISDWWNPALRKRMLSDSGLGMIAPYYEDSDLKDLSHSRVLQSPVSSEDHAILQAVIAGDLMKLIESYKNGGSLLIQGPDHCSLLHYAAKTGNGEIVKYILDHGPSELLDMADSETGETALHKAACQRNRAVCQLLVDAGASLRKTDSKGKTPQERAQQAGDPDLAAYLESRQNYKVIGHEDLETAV", "assay": "Kinase assay with HEK 293T cell homogenate over-expressing DGKι", "type": "biochemical"}, "DGKθ": {"biological_target": "DGKθ (Homo sapiens, UniProt P52824)", "sequence (P52824 whole entry)": "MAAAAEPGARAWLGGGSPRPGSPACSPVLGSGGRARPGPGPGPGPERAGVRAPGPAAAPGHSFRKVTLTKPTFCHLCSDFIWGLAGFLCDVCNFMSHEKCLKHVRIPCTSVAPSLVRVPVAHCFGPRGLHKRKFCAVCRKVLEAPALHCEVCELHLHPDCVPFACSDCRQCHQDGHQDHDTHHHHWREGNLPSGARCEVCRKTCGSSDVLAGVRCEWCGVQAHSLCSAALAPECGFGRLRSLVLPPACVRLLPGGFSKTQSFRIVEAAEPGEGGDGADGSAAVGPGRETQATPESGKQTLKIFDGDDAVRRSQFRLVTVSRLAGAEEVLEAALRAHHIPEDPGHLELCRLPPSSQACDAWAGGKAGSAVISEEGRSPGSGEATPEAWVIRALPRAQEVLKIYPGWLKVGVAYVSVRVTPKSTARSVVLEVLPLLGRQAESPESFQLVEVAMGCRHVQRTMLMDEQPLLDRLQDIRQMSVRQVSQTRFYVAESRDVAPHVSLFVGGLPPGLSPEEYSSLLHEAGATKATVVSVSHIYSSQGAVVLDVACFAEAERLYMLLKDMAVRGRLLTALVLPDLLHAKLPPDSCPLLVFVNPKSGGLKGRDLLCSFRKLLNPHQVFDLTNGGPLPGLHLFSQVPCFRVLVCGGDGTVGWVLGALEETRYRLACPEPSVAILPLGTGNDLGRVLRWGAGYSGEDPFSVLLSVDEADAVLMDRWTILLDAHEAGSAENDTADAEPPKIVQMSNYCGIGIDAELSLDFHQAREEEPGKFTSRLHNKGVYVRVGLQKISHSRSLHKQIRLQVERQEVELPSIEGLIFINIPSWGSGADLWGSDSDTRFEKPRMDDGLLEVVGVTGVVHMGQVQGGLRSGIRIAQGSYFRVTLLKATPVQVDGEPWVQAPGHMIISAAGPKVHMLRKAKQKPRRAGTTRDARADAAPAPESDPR", "assay": "Kinase assay with HEK 293T cell homogenate over-expressing DGKθ", "type": "biochemical", "conditions": "20 μM inhibitor, dioleoyl DAG liposomes", "procedure,_shortened": "as §1"}, "5-HT1A": {"biological_target": "T1, 5-HT1A (Homo sapiens, UniProt P08908)", "T1 sequence (P08908 1-422)": "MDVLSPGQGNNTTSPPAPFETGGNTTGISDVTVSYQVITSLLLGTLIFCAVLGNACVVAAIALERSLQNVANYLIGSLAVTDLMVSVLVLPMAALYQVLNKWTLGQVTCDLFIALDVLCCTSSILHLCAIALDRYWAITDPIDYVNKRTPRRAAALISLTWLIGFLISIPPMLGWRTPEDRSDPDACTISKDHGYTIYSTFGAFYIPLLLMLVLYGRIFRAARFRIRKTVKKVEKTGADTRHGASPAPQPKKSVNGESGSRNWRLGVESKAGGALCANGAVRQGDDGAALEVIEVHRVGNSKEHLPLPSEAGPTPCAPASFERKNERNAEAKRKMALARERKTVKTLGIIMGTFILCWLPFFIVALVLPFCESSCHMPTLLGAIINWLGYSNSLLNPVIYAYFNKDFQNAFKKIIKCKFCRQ", "assay": "Radioligand competition binding assay"}, "5-HT2B": {"biological_target": "5-HT2B (Homo sapiens, UniProt P41595)", "sequence (P41595 whole entry, species assumed)": "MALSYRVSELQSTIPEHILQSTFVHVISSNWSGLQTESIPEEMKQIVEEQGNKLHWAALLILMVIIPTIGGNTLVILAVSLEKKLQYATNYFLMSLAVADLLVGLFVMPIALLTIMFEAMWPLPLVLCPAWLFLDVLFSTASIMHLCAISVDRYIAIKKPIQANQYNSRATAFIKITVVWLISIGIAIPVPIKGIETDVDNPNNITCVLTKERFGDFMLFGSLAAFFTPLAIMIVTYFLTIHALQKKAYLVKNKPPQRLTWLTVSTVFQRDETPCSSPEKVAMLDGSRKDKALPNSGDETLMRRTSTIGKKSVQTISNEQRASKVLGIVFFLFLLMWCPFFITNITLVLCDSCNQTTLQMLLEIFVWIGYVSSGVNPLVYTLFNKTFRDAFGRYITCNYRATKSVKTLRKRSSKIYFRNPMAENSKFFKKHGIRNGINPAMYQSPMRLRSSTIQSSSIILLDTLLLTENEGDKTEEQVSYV", "assay": "Radioligand competition binding assay"}, "5-HT2C": {"biological_target": "T2, 5-HT2C (Homo sapiens, UniProt P28335)", "T2 sequence (P28335 33-458)": "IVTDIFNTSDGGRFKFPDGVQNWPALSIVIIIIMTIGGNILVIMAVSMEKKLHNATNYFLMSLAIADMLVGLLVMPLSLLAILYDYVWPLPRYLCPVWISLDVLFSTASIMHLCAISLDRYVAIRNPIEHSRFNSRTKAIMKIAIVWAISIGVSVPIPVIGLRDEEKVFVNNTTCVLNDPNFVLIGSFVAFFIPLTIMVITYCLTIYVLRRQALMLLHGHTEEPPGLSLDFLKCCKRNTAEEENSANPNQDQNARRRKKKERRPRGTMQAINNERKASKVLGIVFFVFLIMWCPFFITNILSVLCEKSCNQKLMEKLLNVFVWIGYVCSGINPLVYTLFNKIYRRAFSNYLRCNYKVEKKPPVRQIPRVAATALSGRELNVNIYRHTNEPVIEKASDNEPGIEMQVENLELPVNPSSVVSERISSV", "assay": "Radioligand competition binding assay", "conditions": "read-out: Ki 5-HT2C; Cheng-Prusoff from best-fit IC50"}, "5-HT3": {"biological_target": "5-HT3 (Homo sapiens, UniProt P46098)", "sequence (P46098 24-478, species assumed)": "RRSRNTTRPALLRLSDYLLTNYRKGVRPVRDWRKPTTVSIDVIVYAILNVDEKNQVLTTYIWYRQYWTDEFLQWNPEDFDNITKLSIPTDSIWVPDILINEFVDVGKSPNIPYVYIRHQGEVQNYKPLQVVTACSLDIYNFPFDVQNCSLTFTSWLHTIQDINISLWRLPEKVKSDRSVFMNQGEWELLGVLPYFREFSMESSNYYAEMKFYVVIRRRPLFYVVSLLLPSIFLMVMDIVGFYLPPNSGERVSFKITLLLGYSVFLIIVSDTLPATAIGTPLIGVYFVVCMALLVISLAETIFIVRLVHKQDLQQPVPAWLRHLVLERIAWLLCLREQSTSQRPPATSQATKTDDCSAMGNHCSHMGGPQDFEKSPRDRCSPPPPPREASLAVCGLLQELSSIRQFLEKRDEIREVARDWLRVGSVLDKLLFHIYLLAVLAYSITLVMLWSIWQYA", "assay": "Radioligand competition binding assay", "conditions": "10 μM test compound, n=4", "procedure,_shortened": "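Run by the NIMH PDSP as a radioligand competition binding primary screen. Test compounds were applied at 10 μM, and the read-out was mean percent inhibition of radioligand binding (n=4).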"}, "5-HT6": {"biological_target": "5-HT6 (Homo sapiens, UniProt P50406)", "sequence (P50406 whole entry, species assumed)": "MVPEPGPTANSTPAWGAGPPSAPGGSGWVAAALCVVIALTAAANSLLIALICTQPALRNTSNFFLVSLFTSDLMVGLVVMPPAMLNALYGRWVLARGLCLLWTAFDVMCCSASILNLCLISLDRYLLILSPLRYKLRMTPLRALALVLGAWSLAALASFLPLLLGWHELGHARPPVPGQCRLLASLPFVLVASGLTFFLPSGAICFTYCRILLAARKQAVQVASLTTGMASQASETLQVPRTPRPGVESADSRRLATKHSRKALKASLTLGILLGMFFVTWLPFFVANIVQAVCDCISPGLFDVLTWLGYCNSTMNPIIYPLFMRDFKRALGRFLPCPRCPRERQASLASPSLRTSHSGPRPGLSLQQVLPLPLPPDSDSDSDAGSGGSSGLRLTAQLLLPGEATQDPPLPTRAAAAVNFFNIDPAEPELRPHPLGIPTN", "assay": "Radioligand competition binding assay", "procedure,_shortened": "(§2)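 Run by the NIMH PDSP as radioligand competition binding assays. The primary screen used 10 μM test compound and reported mean percent inhibition of radioligand binding (n=4); above 50% counted as significant. At those receptors, IC50 values came from non-linear regression of competition binding isotherms and were converted to Ki with the Cheng-Prusoff equation.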"}, "5-HT7": {"biological_target": "5-HT7 (Homo sapiens, UniProt P34969)", "sequence (P34969 whole entry, species assumed)": "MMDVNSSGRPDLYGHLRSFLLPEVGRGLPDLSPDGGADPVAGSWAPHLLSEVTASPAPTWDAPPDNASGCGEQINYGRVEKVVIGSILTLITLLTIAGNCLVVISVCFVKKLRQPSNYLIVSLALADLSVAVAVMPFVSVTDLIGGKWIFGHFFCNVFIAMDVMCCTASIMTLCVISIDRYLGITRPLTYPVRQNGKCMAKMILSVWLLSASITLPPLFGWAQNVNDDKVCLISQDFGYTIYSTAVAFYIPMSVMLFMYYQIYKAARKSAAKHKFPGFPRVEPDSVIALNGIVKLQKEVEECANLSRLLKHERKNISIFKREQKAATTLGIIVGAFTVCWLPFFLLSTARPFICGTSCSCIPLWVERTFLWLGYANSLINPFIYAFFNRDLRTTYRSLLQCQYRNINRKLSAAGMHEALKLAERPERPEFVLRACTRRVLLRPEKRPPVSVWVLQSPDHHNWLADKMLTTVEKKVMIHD", "assay": "Radioligand competition binding assay", "procedure,_shortened": "as §2"}, "5-HTRs": {"test_system": "5-HTRs", "assay": "Agonist functional assays at 5 serotonin receptors", "type": "cell-based", "conditions": "5 receptors where low Ki values were observed; data not shown"}, "PKC [2]": {"test_system": "PKC", "assay": "PKC activation: phosphorylation of PKC substrates by western blot in HeLa cells", "type": "cell-based, human", "conditions": "40 μM, 30 min", "procedure,_shortened": "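HeLa cells were grown in DMEM with 5% FBS and treated 30 min with 4 or 40 μM test compound or 100 nM PMA, with or without 1 h pretreatment with 500 nM bisindolylmaleimide II. In separate runs, a 5-HT2AR agonist (10 μM, 6 h) was given with or without 40 μM antagonist. Lysates (50 μg) were immunoblotted for phospho-(Ser) PKC substrates; four independent experiments were quantified.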"}, "PKC [3]": {"test_system": "PKC", "assay": "PKC activation: phosphorylation of PKC substrates by western blot in U87 cells", "type": "cell-based, human", "conditions": "treatment for 30 min", "procedure,_shortened": "(§3)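 Glioblastoma cells were treated 30 min with 4 or 40 μM test compound or 100 nM PMA, with or without 1 h pretreatment with 500 nM bisindolylmaleimide II. Cleared Triton lysates (50 μg) were run on 8.75% SDS-PAGE and probed with phospho-(Ser) PKC substrate antibody, detected by alkaline phosphatase chemiluminescence. Three independent experiments were quantified.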"}, "PKC [4]": {"test_system": "PKC", "assay": "PKC activation: phosphorylation of PKC substrates by western blot in U251 cells", "type": "cell-based, human", "conditions": "treatment for 30 min", "procedure,_shortened": "as §3"}, "DGKβ [5]": {"test_system": "DGKβ", "conditions": "30 μM R59022; cited from earlier work"}, "DGKγ": {"test_system": "DGKγ", "conditions": "30 μM R59022; cited from earlier work"}}}
{"compound": "Cc1nc2sccn2c(=O)c1CCN1CCC(=C(c2ccccc2)c2ccc(F)cc2)CC1", "note": "[R59022]", "values": [{"measurement": "Activity of DGKα, percent of control", "setting": "DGKα; 20 μM inhibitor, liposomes with dioleoyl DAG, cell homogenate", "value": "decreased by about half"}, {"measurement": "Potency against DGKα with other DAG species", "setting": "DGKα; 20 μM, liposomes containing dioctanoyl or stearoyl arachidonoyl DAG", "value": "similarly potent"}, {"measurement": "IC50", "setting": "DGKα; read-out: IC50 for DGKα, cell homogenate, 1 mM ATP, 10 mol% DAG", "value": "~25000", "unit": "nM"}, {"measurement": "Activity of DGKβ, percent of control", "setting": "DGKβ [1]", "value": "not detectably inhibited"}, {"measurement": "Activity of DGKδ, percent of control", "setting": "DGKδ", "value": "not detectably inhibited"}, {"measurement": "Activity of DGKι, percent of control", "setting": "DGKι; 20 μM inhibitor, dioleoyl DAG liposomes, cell homogenate", "value": "not detectably inhibited"}, {"measurement": "IC50 for DGKι relative to IC50 for DGKα", "setting": "DGKι; fold higher than IC50 for DGKα", "value": "2–3 fold"}, {"measurement": "IC50", "setting": "DGKι; read-out: IC50 for DGKι, cell homogenate, 1 mM ATP, 10 mol% DAG", "value": "~60000", "unit": "nM"}, {"measurement": "Activity of DGKθ, percent of control", "setting": "DGKθ", "value": "not detectably inhibited"}, {"measurement": "Percent Inhibition of Binding 5-HT1A", "setting": "5-HT1A; 10 μM test compound, n=4", "value": 82.4, "unit": "%"}, {"measurement": "Ki", "setting": "5-HT1A; read-out: Ki 5-HT1A, Cheng-Prusoff from best-fit IC50", "value": 410, "unit": "nM"}, {"measurement": "Percent Inhibition of Binding 5-HT2B", "setting": "5-HT2B; 10 μM test compound, n=4", "value": 100.5, "unit": "%"}, {"measurement": "Ki", "setting": "5-HT2B; read-out: Ki 5-HT2B, Cheng-Prusoff from best-fit IC50", "value": 2.7, "unit": "nM"}, {"measurement": "Ki", "setting": "5-HT2C", "value": 0.8, "unit": "nM"}, {"measurement": "Percent Inhibition of Binding 5-HT3", "setting": "5-HT3", "value": 10.9, "unit": "%"}, {"measurement": "Percent Inhibition of Binding 5-HT6", "setting": "5-HT6; 10 μM test compound, n=4", "value": 96.9, "unit": "%"}, {"measurement": "Ki", "setting": "5-HT6; read-out: Ki 5-HT6, Cheng-Prusoff from best-fit IC50", "value": 55.3, "unit": "nM"}, {"measurement": "Percent Inhibition of Binding 5-HT7", "setting": "5-HT7; 10 μM test compound, n=4", "value": 98.5, "unit": "%"}, {"measurement": "Ki", "setting": "5-HT7; read-out: Ki 5-HT7, Cheng-Prusoff from best-fit IC50", "value": 14.2, "unit": "nM"}, {"measurement": "Agonist activity at 5-HTRs", "setting": "5-HTRs", "value": "very low to no activity"}, {"measurement": "Increase in phosphorylation of PKC downstream targets", "setting": "PKC [2]", "value": "about 2.5 fold"}, {"measurement": "Activation of PKC", "setting": "PKC [3]", "value": "activate PKC"}, {"measurement": "Activation of PKC", "setting": "PKC [4]", "value": "not in U251 cells"}, {"measurement": "Inhibition of DGKβ", "setting": "DGKβ [5]", "value": "did not inhibit"}, {"measurement": "Inhibition of DGKγ", "setting": "DGKγ", "value": "did not inhibit"}]}
